Experimental data: article PMC4176526 (Bioorganic & medicinal chemistry letters, 2014)

Target: Myc-tagged Akt1 (Homo sapiens, UniProt P31749)
Assay type: biochemical
Conditions: at 5 µM, immunoblot
Method in brief: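 HEK293 cells transfected with Myc-tagged Akt1; the kinase was immunoprecipitated with anti-Myc antibody. The immobilized enzyme was incubated with a GSK3β fusion protein substrate, with or without test compound. Phospho-GSK3β was detected by immunoblot, and an approximate IC50 was estimated from the blots.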

Chain of Myc-tagged Akt1 (P31749 whole entry): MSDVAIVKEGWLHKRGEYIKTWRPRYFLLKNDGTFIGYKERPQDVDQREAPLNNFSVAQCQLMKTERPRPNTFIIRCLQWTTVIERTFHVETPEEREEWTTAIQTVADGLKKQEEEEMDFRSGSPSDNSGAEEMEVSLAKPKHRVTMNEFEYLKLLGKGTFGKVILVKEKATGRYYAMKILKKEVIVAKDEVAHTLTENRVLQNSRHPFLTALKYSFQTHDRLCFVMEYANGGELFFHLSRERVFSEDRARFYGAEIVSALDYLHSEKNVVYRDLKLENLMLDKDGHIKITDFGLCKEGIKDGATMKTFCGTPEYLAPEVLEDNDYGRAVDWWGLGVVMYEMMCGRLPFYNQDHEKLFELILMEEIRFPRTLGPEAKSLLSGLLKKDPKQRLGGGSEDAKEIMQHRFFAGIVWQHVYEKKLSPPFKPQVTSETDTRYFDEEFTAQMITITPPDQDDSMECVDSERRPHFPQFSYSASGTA

phosphorylation of GSK3β: completely blocks
SMILES: NC1(c2ccc(-c3nc4ccn5c(=O)[nH]nc5c4cc3-c3ccccc3)cc2)CCC1 [MK2206]
